# ANO1 block: blocks the mouse calcium-activated chloride channel TMEM16A | HEK293 TMEM16A/YFP iodide influx fluorescence, ionomycin | normalized B-score (activity score, 25-100; higher = stronger inhibition) at 10 µM | 310,000 tested, 1.2% active | AID 588511;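 active means ratio plate-corrected score three or more library SD toward inhibition, starting fluorescence score within five deviations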;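 further: score derived from kinetic fluorescence span divided by baseline fluorescence per well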
# Target sequence (Q8BHY3 whole entry, looked up): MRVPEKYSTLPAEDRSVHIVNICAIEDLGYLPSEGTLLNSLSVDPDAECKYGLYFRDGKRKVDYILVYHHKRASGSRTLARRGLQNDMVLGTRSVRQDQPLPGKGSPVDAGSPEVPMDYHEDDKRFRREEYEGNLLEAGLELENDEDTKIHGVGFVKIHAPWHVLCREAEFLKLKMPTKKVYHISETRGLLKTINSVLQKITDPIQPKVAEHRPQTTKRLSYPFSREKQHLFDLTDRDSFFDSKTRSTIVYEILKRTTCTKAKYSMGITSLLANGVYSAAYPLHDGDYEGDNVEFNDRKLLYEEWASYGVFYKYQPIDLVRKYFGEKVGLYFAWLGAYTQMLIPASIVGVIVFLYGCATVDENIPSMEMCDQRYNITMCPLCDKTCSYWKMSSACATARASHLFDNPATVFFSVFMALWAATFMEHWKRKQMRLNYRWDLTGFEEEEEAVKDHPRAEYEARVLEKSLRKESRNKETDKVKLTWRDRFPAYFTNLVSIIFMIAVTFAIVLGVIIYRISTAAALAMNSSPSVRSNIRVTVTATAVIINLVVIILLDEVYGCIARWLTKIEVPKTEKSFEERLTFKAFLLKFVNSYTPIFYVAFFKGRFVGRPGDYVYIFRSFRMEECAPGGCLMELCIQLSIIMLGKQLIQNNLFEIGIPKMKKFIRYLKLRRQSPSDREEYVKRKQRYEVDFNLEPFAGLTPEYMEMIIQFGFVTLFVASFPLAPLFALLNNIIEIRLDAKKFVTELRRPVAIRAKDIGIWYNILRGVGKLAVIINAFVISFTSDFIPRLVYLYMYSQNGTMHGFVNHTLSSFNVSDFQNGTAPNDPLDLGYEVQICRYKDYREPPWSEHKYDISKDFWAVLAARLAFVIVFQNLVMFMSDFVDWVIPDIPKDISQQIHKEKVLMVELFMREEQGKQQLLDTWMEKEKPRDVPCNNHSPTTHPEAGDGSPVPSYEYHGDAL
# ANO1 activ: activators or potentiators of mouse TMEM16A chloride channel. B-score at 10 µM. 340,000 tested, 0.3% active. HEK293 TMEM16A/YFP-H148Q/I152L, iodide quench fluorescence; stronger effect = lower value. AID 623877;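 active means fluorescence-ratio B-score plate-corrected deviation score at least 3 library SD below zero, with starting fluorescence score within 5 deviations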;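 further: channel opened by trigger with iodide after compound preincubation; score built on the fluorescence ratio of max minus min over baseline; more negative score means more quench and so TMEM16A activation or potentiation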
# CHOP UPR activ: activators of apoptotic arm of unfolded protein response (CHOP); CHO-CHOP luciferase reporter, UPR activation, luminescence; percent of tunicamycin response over DMSO baseline; activation, % at 10 µM; 330,000 tested, 0.34% active; AID 449763;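 active means at 10 µM dose, activation of 40% or more, normalized to positive control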
#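 Dosing – one dose, 10 µM in 0.5% DMSO · System – CHO-CHOP cells, stable luciferase reporter of PERK-eIF2a-CHOP signalling · Input – 500 cells/well · Control set – tunicamycin 10 µg/mL final as positive, DMSO-only wells as negative · Timing – 6 h compound treatment, 37 °C · Measure – % activation vs tunicamycin · Technique – luminescence read with Steady-Glo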
# Hep lipid drop: hepatic lipid droplet formation modulation | inhibition, % at 6.5 µM | AML12 mouse hepatocytes, oleate lipid droplets, BODIPY imaging | 240,000 tested, 0.4% active;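 active means lipid droplet intensity inhibited by at least 50%, with more than 500 cells counted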
#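 Material: mouse AML12 hepatocyte cell line, fixed after treatment; Timing: compound with oleate, overnight; Technique: high-content imaging of BODIPY-stained droplets and DAPI nuclei; Probe or stimulus: oleate, 100 µM final; Dosing: compound at 6.5 µM only.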
# XBP1 UPR activ: activators of adaptive arm of unfolded protein response (XBP1); CHO-XBP1 luciferase reporter, IRE1-XBP1 UPR activation, luminescence; percent of tunicamycin response, DMSO as zero; 330,000 tested, 0.33% active; activation, % at 20 µM; AID 463104;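 active means versus positive control, 20 µM dose yields 30% or more activation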
#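 Material: CHO-XBP1 cells stably carrying IRE1-XBP1-driven luciferase reporter / Amount: 1000 cells per well / Compound: 20 µM, 1% DMSO / Times: 6 h treatment, 37 °C / Detection: luciferase luminescence / Measure: % activation of reporter signal versus tunicamycin and DMSO controls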
# CHOP inhibitor: blocks CHOP induction under ER stress; CHO-K1 CHOP-promoter luciferase, tunicamycin-induced, 15-18 h; inhibition, % at 10 µM; 220,000 tested, 3.8% active;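 active means compounds that reduced the stress-induced luciferase reporter signal by more than about 70% of percent inhibition, limit read from the data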
# CHOP inh conf: confirmation of CHOP induction inhibitors; shares compounds with CHOP inhibitor; CHO-CHOP promoter luciferase reporter, tunicamycin-induced, luminescence; inhibition, % at 10 µM; 2,100 tested, 45% active; AID 504437;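 active means mean of three repeat readings of reporter signal inhibition above a set limit, cut at about 70% in these data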
# Hits are given with their value; – = inactive; · = no result given; ! = a repeat was not active. Only some compounds are listed: those with a hit (about 4.2% of all), similar ones and a draw of the others.
SMILES,ANO1 block,ANO1 activ,CHOP UPR activ,Hep lipid drop,XBP1 UPR activ,CHOP inhibitor,CHOP inh conf
COc1ccc2nc(NC(=O)C3CCCN(S(=O)(=O)c4cccs4)C3)sc2c1 (stereo not given),–,–,–,–,–,96.2,–
Cc1cccc2cc(CN(Cc3cccnc3)C(=O)c3cccs3)c3nnnn3c12,–,·,–,–,–,–,·
CNc1nc(Sc2cccc(C(F)(F)F)c2)cc(C(F)(F)F)n1,–,–,–,·,–,101.1,98.5
Cc1ccnc(NC(=O)c2sc3ccccc3c2Cl)c1,–,–,–,–,–,99.5,–
Cc1cc(C(=O)COC(=O)c2cc(Cl)c(O)c(Cl)c2)c(C)n1C,·,–,–,·,–,·,·
Cc1ccc(Nc2nc(-c3c(C)nc4ncccn34)cs2)cc1,–,–,–,·,–,–,·
CCN(CC(O)Cn1c2ccccc2c2ccccc21)S(=O)(=O)c1ccc(C)cc1 (stereo not given),–,–,–,–,–,98.6,–
S=C(Nc1ccccc1)Nc1ccc(OCc2ccc(Cl)cc2Cl)cc1,–,–,–,–,–,107.7,115.1
Nc1cccc2c1C(=O)N(C(=O)/C=C/c1ccc(F)cc1)C2=O,–,–,–,–,–,102.9,–
COc1ccc(CCN2C(=O)c3[nH]nc(-c4ccccc4O)c3C2c2cccc(Cl)c2)cc1 (stereo not given),–,–,–,·,–,104.4,88.0
C[C@H](NC(=O)c1nc[nH]c1C(=O)NCC(=O)OC(C)(C)C)C(=O)OC(C)(C)C,–,–,–,–,–,–,·
CC(CCc1ccccc1)NC(=O)COC(=O)C12CC3CC(CC(Br)(C3)C1)C2 (stereo not given),–,–,–,–,–,–,·
CCOc1ccc(/C=N/NC(=O)c2cc(-c3ccco3)nc3ccccc23)cc1,–,–,–,–,–,104.3,94.6
Cc1ccc(C(=O)COC(=O)c2cc(=O)[nH]c3ccccc23)cc1C,–,–,–,–,–,102.4,–
Cc1ccccc1NC(=O)COC(=O)CC1CCCC1,·,–,–,·,–,·,·
CCC1CCc2c(sc(NC(=O)c3ccoc3C)c2C(N)=O)C1 (stereo not given),–,–,–,–,–,102.4,102.3
Clc1ccccc1NCSC1=NCCS1,·,–,·,·,·,·,·
CCN(c1ccccc1)S(=O)(=O)c1ccc(OC)c(NC(=O)c2ccc(=O)[nH]c2)c1,·,–,–,·,–,·,·
CCOC(=O)N1CCN(C(=O)/C=C/c2ccc(C(C)(C)C)cc2)CC1,–,–,–,–,–,·,·
OC(CSc1c(Cl)cccc1Cl)CN1CCN(c2ccccc2F)CC1 (stereo not given),–,–,–,–,–,97.2,–
O=C(O)c1cccc(S(=O)(=O)N2CCN(S(=O)(=O)c3ccc4ccccc4c3)CC2)c1,·,–,–,·,–,·,·
COc1ccccc1C1CC(=O)NC(SCC(=O)Nc2ccccc2)=C1C#N (stereo not given),–,–,–,·,–,–,·
Cc1cccc(Oc2ccccc2NC(=O)c2cnccn2)c1,–,–,–,–,–,99.1,–
COc1ccc(OCC(=O)NC2CCSc3ccccc32)cc1 (stereo not given),·,–,–,·,–,·,·
COc1cc(OC)cc(-c2nc3ccccc3c(=O)n2OC(=O)c2ccc(Br)cc2)c1,–,–,–,–,–,106,112
SMILES,ANO1 block,ANO1 activ,CHOP UPR activ,Hep lipid drop,XBP1 UPR activ,CHOP inhibitor,CHOP inh conf
Cn1c(SCC(=O)n2c3c(c4ccccc42)CCCC3)nnc1-c1ccccc1,–,–,–,–,–,–,·
CC(O)COc1ccc(/C(=N/O)c2ccccc2)cc1 (stereo not given),–,–,–,·,–,–,·
CCS(=O)(=O)N1CCCC(C(=O)c2ccc(OC)cc2C)C1 (stereo not given),–,–,–,–,–,–,·
CC(=O)Nc1ccc(-c2nnc(SCC(=O)c3ccc4c(c3)Cc3ccccc3-4)n2C)cc1,–,–,–,·,–,105.0,–
COC(=O)[C@@]12CCCN1[C@H](c1ccc(-c3cccc(Cl)c3)cc1)[C@H]1C(=O)N(C)C(=O)[C@H]12,–,–,–,·,–,·,·
CC(=O)Nc1ccc(NC(=O)CSc2nnc(-c3ccc4c(c3)OCO4)o2)cc1,·,–,–,·,–,·,·
C/C(=N\NC(=O)c1c(Cl)c(C)nn1C)c1ccc(NC(=O)c2ccncc2)cc1,–,–,–,–,–,–,·
Cc1cc(Cl)ccc1OCc1n[nH]c(=S)n1C1CCCCC1,–,–,–,–,–,103,119
COc1ccc(CCCc2nnc(SCC(=O)N/N=C\c3ccc(O)c(OC)c3)o2)cc1C,–,–,–,·,–,–,·
O=C(Nc1ccccc1N1CCN(C(=O)c2ccccc2)CC1)c1cc2ccccc2o1,–,·,–,–,–,97.6,–
O=C(CCCOc1ccccc1)NCCc1ccccc1,–,–,–,–,–,–,·
CC(C)c1nnc(NC(=O)c2c(O)c3cccc4c3n(c2=O)CCC4)s1,–,–,–,·,–,103.8,109.3
Cc1ccc(N=Cc2cc3c(cc2O)OC(N)=C(C#N)C3c2ccccc2)cc1 (stereo not given),–,–,–,–,–,99,82
C=C(C)COc1ccc(-c2n[nH]c(C)c2Oc2ccccc2OC)c(O)c1,–,–,–,·,–,106.9,114.8
COC(=O)c1cccc(NC(=O)c2ccco2)c1,–,–,–,–,–,–,·
Cc1ccc(C)c(NC(=O)NCCN2CCCCC2)c1,–,–,–,–,–,·,·
COc1ccc2c(c1)c1ccc3c(c1n2C)C(=O)C=CC3=O,·,–,–,–,–,103.9,–
CCOC(=O)CSC1=NC(=O)/C(=C\c2ccc(OC(C)=O)cc2)S1,–,–,–,·,–,106.4,–
COc1cccc(N2CCN(c3ncnc4c3[nH]c3ccccc34)CC2C)c1 (stereo not given),100,·,–,–,–,108.5,116.8
Cc1nn(Cc2ccc(C(=O)Nc3ccccc3C(F)(F)F)o2)c(C)c1Br,–,–,–,·,–,–,·
O=C(COC(=O)C1CC1)NCc1ccccc1,·,–,–,·,–,·,·

# Screening data: PubChem BioAssay, several laboratories
